# Activity calls are given as the source filed them. No cut-off for these calls is given here. Where a SMILES comes first, the peptide text is derived from it. [ ]: non-standard residue; d: D form. ξ: configuration not given here. ξDisc = O=C(O)C1NCc2ccccc21
# Columns and labels:
# [1] = target: T1, Pituitary adenylate cyclase-activating polypeptide type I receptor (Homo sapiens, UniProt P41586); test: Agonist activity at human recombinant PAC1 receptor expressed in CHO cells assessed as PACAP38-induced calcium mobilization at 1 uM by FLIPR assay relative to PACAP38; type: functional, cell-based
# Target sequence in this assay (P41586 21-468 limits assumed): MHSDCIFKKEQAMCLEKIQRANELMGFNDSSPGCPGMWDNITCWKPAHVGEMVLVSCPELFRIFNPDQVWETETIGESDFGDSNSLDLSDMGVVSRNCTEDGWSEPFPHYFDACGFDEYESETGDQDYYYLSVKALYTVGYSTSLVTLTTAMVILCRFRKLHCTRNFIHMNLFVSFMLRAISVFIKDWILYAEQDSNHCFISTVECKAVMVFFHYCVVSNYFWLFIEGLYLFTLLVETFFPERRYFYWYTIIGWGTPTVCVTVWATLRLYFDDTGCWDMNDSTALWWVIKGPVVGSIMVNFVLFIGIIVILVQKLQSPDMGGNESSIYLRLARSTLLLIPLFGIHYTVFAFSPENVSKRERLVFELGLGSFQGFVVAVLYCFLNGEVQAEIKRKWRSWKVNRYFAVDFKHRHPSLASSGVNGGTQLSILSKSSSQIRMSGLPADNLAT
# [2] = target: T1, Pituitary adenylate cyclase-activating polypeptide type I receptor; test: Agonist activity at human recombinant PAC1 receptor expressed in CHO cells assessed as PACAP38-induced calcium mobilization at 1 uM by FLIPR assay; type: functional, cell-based
# Target sequence in this assay (P41586 whole entry): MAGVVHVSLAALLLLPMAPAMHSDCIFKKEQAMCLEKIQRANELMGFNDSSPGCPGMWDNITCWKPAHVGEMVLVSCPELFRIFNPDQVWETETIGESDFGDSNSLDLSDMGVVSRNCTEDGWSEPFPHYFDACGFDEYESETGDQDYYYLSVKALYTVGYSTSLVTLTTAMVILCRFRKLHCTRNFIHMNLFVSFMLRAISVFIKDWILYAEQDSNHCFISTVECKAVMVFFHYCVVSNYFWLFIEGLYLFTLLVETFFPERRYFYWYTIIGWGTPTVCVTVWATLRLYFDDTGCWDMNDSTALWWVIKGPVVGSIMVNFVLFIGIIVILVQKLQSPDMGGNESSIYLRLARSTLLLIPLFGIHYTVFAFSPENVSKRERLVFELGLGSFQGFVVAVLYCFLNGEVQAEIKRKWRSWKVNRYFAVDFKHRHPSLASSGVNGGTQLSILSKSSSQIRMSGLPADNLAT
# [3] = target: T1, Pituitary adenylate cyclase-activating polypeptide type I receptor; test: Displacement of [125I]Ac-PACAP27 from human recombinant PAC1 receptor expressed in CHO cells by gamma- counter; type: cell-based
# Target sequence in this assay (P41586 whole entry): as above
# [4] = target: T1, Pituitary adenylate cyclase-activating polypeptide type I receptor; test: Antagonist activity at human recombinant PAC1 receptor expressed in CHO cells assessed as reduction in PACAP38-induced calcium mobilization by FLIPR assay; type: functional, cell-based; settings: read-out: pA2 (converted)
# Method in brief: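 PAC1-CHO cells were loaded with fluo-4 and preincubated 15 min with antagonist at 0.1, 1 or 10 µM. PACAP38 concentration-response curves for calcium mobilization were then recorded. pA2 was estimated by Schild plot from concentration ratios; 4-10 independent assays in duplicate.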
# Target sequence in this assay (P41586 whole entry): as above
Emax [1],EC50 [2],IC50 [3] [nM],Kb [4] [nM],Structure (SMILES)
inactive,Not Active,3150,–,CC[C@H](C)[C@H](NC(=O)CNC(=O)[C@H](CC(=O)O)NC(=O)[C@H](CO)NC(=O)[C@@H](N)Cc1cnc[nH]1)C(=O)N(C)[C@@H](Cc1ccccc1)C(=O)N[C@H](C(=O)N[C@@H](CC(=O)O)C(=O)N[C@@H](CO)C(=O)N[C@@H](Cc1ccc(O)cc1)C(=O)N[C@@H](CO)C(=O)N[C@@H](CCCNC(=N)N)C(=O)N[C@@H](Cc1ccc(O)cc1)C(=O)N[C@@H](CCCNC(=N)N)C(=O)N[C@@H](CCCCN)C(=O)N[C@@H](CCC(N)=O)C(=O)N[C@@H](CCSC)C(=O)N[C@@H](C)C(=O)N[C@H](C(=O)N[C@@H](CCCCN)C(=O)N[C@@H](CCCCN)C(=O)N[C@@H](Cc1ccc(O)cc1)C(=O)N[C@@H](CC(C)C)C(=O)N[C@@H](C)C(=O)N[C@@H](C)C(=O)N[C@H](C(=O)N[C@@H](CC(C)C)C(N)=O)C(C)C)C(C)C)[C@@H](C)O
inactive,Not Active,97,4.07,CC[C@H](C)[C@H](NC(=O)CN(C)C(=O)[C@H](CC(=O)O)NC(=O)[C@H](CO)NC(=O)[C@@H](N)Cc1cnc[nH]1)C(=O)N[C@@H](Cc1ccccc1)C(=O)N[C@H](C(=O)N[C@@H](CC(=O)O)C(=O)N[C@@H](CO)C(=O)N[C@@H](Cc1ccc(O)cc1)C(=O)N[C@@H](CO)C(=O)N[C@@H](CCCNC(=N)N)C(=O)N[C@@H](Cc1ccc(O)cc1)C(=O)N[C@@H](CCCNC(=N)N)C(=O)N[C@@H](CCCCN)C(=O)N[C@@H](CCC(N)=O)C(=O)N[C@@H](CCSC)C(=O)N[C@@H](C)C(=O)N[C@H](C(=O)N[C@@H](CCCCN)C(=O)N[C@@H](CCCCN)C(=O)N[C@@H](Cc1ccc(O)cc1)C(=O)N[C@@H](CC(C)C)C(=O)N[C@@H](C)C(=O)N[C@@H](C)C(=O)N[C@H](C(=O)N[C@@H](CC(C)C)C(=O)NCC(=O)N[C@@H](CCCCN)C(=O)N[C@@H](CCCNC(=N)N)C(=O)N[C@@H](Cc1ccc(O)cc1)C(=O)N[C@@H](CCCCN)C(=O)N[C@@H](CCC(N)=O)C(=O)N[C@@H](CCCNC(=N)N)C(=O)N[C@H](C(=O)N[C@@H](CCCCN)C(=O)N[C@@H](CC(N)=O)C(=O)N[C@@H](CCCCN)C(N)=O)C(C)C)C(C)C)C(C)C)[C@@H](C)O
inactive,Not Active,1750,–,CC[C@H](C)[C@H](NC(=O)CNC(=O)[C@H](CC(=O)O)NC(=O)[C@H](CO)NC(=O)[C@@H](N)Cc1cnc[nH]1)C(=O)N1Cc2ccccc2C1C(=O)N[C@H](C(=O)N[C@@H](CC(=O)O)C(=O)N[C@@H](CO)C(=O)N[C@@H](Cc1ccc(O)cc1)C(=O)N[C@@H](CO)C(=O)N[C@@H](CCCNC(=N)N)C(=O)N[C@@H](Cc1ccc(O)cc1)C(=O)N[C@@H](CCCNC(=N)N)C(=O)N[C@@H](CCCCN)C(=O)N[C@@H](CCC(N)=O)C(=O)N[C@@H](CCSC)C(=O)N[C@@H](C)C(=O)N[C@H](C(=O)N[C@@H](CCCCN)C(=O)N[C@@H](CCCCN)C(=O)N[C@@H](Cc1ccc(O)cc1)C(=O)N[C@@H](CC(C)C)C(=O)N[C@@H](C)C(=O)N[C@@H](C)C(=O)N[C@H](C(=O)N[C@@H](CC(C)C)C(=O)NCC(=O)N[C@@H](CCCCN)C(=O)N[C@@H](CCCNC(=N)N)C(=O)N[C@@H](Cc1ccc(O)cc1)C(=O)N[C@@H](CCCCN)C(=O)N[C@@H](CCC(N)=O)C(=O)N[C@@H](CCCNC(=N)N)C(=O)N[C@H](C(=O)N[C@@H](CCCCN)C(=O)N[C@@H](CC(N)=O)C(=O)N[C@@H](CCCCN)C(N)=O)C(C)C)C(C)C)C(C)C)[C@@H](C)O (stereo partly specified) (H-HSDGI[ξDisc]TDSYSRYRKQMAVKKYLAAVLGKRYKQRVKNK-NH2)
inactive,Not Active,76.3,35.5,CC[C@H](C)[C@H](NC(=O)CNC(=O)[C@H](CC(=O)O)NC(=O)[C@H]1CCCN1C(=O)[C@@H](N)Cc1cnc[nH]1)C(=O)N[C@@H](Cc1ccccc1)C(=O)N[C@H](C(=O)N[C@@H](CC(=O)O)C(=O)N[C@@H](CO)C(=O)N[C@@H](Cc1ccc(O)cc1)C(=O)N[C@@H](CO)C(=O)N[C@@H](CCCNC(=N)N)C(=O)N[C@@H](Cc1ccc(O)cc1)C(=O)N[C@@H](CCCNC(=N)N)C(=O)N[C@@H](CCCCN)C(=O)N[C@@H](CCC(N)=O)C(=O)N[C@@H](CCSC)C(=O)N[C@@H](C)C(=O)N[C@H](C(=O)N[C@@H](CCCCN)C(=O)N[C@@H](CCCCN)C(=O)N[C@@H](Cc1ccc(O)cc1)C(=O)N[C@@H](CC(C)C)C(=O)N[C@@H](C)C(=O)N[C@@H](C)C(=O)N[C@H](C(=O)N[C@@H](CC(C)C)C(=O)NCC(=O)N[C@@H](CCCCN)C(=O)N[C@@H](CCCNC(=N)N)C(=O)N[C@@H](Cc1ccc(O)cc1)C(=O)N[C@@H](CCCCN)C(=O)N[C@@H](CCC(N)=O)C(=O)N[C@@H](CCCNC(=N)N)C(=O)N[C@H](C(=O)N[C@@H](CCCCN)C(=O)N[C@@H](CC(N)=O)C(=O)N[C@@H](CCCCN)C(N)=O)C(C)C)C(C)C)C(C)C)[C@@H](C)O
inactive,Not Active,3590,–,CC[C@H](C)[C@H](NC(=O)CNC(=O)[C@H](CC(=O)O)NC(=O)[C@H](CO)NC(=O)[C@@H](N)Cc1cnc[nH]1)C(=O)N1Cc2ccccc2C1C(=O)N[C@H](C(=O)N[C@@H](CC(=O)O)C(=O)N[C@@H](CO)C(=O)N[C@@H](Cc1ccc(O)cc1)C(=O)N[C@@H](CO)C(=O)N[C@@H](CCCNC(=N)N)C(=O)N[C@@H](Cc1ccc(O)cc1)C(=O)N[C@@H](CCCNC(=N)N)C(=O)N[C@@H](CCCCN)C(=O)N[C@@H](CCC(N)=O)C(=O)N[C@@H](CCSC)C(=O)N[C@@H](C)C(=O)N[C@H](C(=O)N[C@@H](CCCCN)C(=O)N[C@@H](CCCCN)C(=O)N[C@@H](Cc1ccc(O)cc1)C(=O)N[C@@H](CC(C)C)C(=O)N[C@@H](C)C(=O)N[C@@H](C)C(=O)N[C@H](C(=O)N[C@@H](CC(C)C)C(N)=O)C(C)C)C(C)C)[C@@H](C)O (stereo partly specified)
inactive,Not Active,2590,–,CC[C@H](C)[C@H](NC(=O)CNC(=O)[C@H](CC(=O)O)NC(=O)[C@H](CO)NC(=O)[C@@H](N)Cc1cnc[nH]1)C(=O)N1CCc2ccccc2C1C(=O)N[C@H](C(=O)N[C@@H](CC(=O)O)C(=O)N[C@@H](CO)C(=O)N[C@@H](Cc1ccc(O)cc1)C(=O)N[C@@H](CO)C(=O)N[C@@H](CCCNC(=N)N)C(=O)N[C@@H](Cc1ccc(O)cc1)C(=O)N[C@@H](CCCNC(=N)N)C(=O)N[C@@H](CCCCN)C(=O)N[C@@H](CCC(N)=O)C(=O)N[C@@H](CCSC)C(=O)N[C@@H](C)C(=O)N[C@H](C(=O)N[C@@H](CCCCN)C(=O)N[C@@H](CCCCN)C(=O)N[C@@H](Cc1ccc(O)cc1)C(=O)N[C@@H](CC(C)C)C(=O)N[C@@H](C)C(=O)N[C@@H](C)C(=O)N[C@H](C(=O)N[C@@H](CC(C)C)C(N)=O)C(C)C)C(C)C)[C@@H](C)O (stereo partly specified)
inactive,Not Active,1280,–,CC[C@H](C)[C@H](NC(=O)CNC(=O)[C@H](CC(=O)O)NC(=O)[C@H](CO)NC(=O)[C@@H](N)Cc1cnc[nH]1)C(=O)N(C)[C@@H](Cc1ccccc1)C(=O)N[C@H](C(=O)N[C@@H](CC(=O)O)C(=O)N[C@@H](CO)C(=O)N[C@@H](Cc1ccc(O)cc1)C(=O)N[C@@H](CO)C(=O)N[C@@H](CCCNC(=N)N)C(=O)N[C@@H](Cc1ccc(O)cc1)C(=O)N[C@@H](CCCNC(=N)N)C(=O)N[C@@H](CCCCN)C(=O)N[C@@H](CCC(N)=O)C(=O)N[C@@H](CCSC)C(=O)N[C@@H](C)C(=O)N[C@H](C(=O)N[C@@H](CCCCN)C(=O)N[C@@H](CCCCN)C(=O)N[C@@H](Cc1ccc(O)cc1)C(=O)N[C@@H](CC(C)C)C(=O)N[C@@H](C)C(=O)N[C@@H](C)C(=O)N[C@H](C(=O)N[C@@H](CC(C)C)C(=O)NCC(=O)N[C@@H](CCCCN)C(=O)N[C@@H](CCCNC(=N)N)C(=O)N[C@@H](Cc1ccc(O)cc1)C(=O)N[C@@H](CCCCN)C(=O)N[C@@H](CCC(N)=O)C(=O)N[C@@H](CCCNC(=N)N)C(=O)N[C@H](C(=O)N[C@@H](CCCCN)C(=O)N[C@@H](CC(N)=O)C(=O)N[C@@H](CCCCN)C(N)=O)C(C)C)C(C)C)C(C)C)[C@@H](C)O
inactive,Not Active,268,–,CC[C@H](C)[C@H](NC(=O)CNC(=O)[C@H](CC(=O)O)NC(=O)[C@H]1CCCN1C(=O)[C@@H](N)Cc1cnc[nH]1)C(=O)N[C@@H](Cc1ccccc1)C(=O)N[C@H](C(=O)N[C@@H](CC(=O)O)C(=O)N[C@@H](CO)C(=O)N[C@@H](Cc1ccc(O)cc1)C(=O)N[C@@H](CO)C(=O)N[C@@H](CCCNC(=N)N)C(=O)N[C@@H](Cc1ccc(O)cc1)C(=O)N[C@@H](CCCNC(=N)N)C(=O)N[C@@H](CCCCN)C(=O)N[C@@H](CCC(N)=O)C(=O)N[C@@H](CCSC)C(=O)N[C@@H](C)C(=O)N[C@H](C(=O)N[C@@H](CCCCN)C(=O)N[C@@H](CCCCN)C(=O)N[C@@H](Cc1ccc(O)cc1)C(=O)N[C@@H](CC(C)C)C(=O)N[C@@H](C)C(=O)N[C@@H](C)C(=O)N[C@H](C(=O)N[C@@H](CC(C)C)C(N)=O)C(C)C)C(C)C)[C@@H](C)O
